Active and inactive are the calls of the source. The rule behind the calls is not given here.

Assay [1] deals with T1, Protein phosphatase methylesterase 1 (Homo sapiens) (UniProt Q9Y570).
T1 sequence (whole entry): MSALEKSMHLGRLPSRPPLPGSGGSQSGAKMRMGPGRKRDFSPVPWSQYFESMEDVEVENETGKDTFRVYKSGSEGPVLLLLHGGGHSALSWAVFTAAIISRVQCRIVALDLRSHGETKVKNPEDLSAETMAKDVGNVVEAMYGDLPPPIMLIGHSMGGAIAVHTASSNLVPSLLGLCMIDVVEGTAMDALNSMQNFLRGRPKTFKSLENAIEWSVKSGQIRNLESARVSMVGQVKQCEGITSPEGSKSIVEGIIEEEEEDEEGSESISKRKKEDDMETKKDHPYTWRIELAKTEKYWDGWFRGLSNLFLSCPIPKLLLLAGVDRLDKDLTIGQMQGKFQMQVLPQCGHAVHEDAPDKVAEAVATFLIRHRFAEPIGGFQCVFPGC
As to the kind of experiment: Inhibition of PME1 overexpressed in HEK293T cells assessed as increase in methylated PP2A level at 20 uM after 1 hr by Western blot analysis. The following applies: HEK-293T. It is filed as cell-based. The procedure, abridged:
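HEK 293T cells, either stably overexpressing PME-1 or untransfected, treated in medium for 1 h at 37 °C. Total cell extract (2 mg/mL) run on reducing SDS-PAGE (10%) and blotted with demethylated-specific (4b7), methylated-specific (2A10) and total PP2A antibodies, imaged by infrared fluorescence. Mean ± SEM, n = 3, compared against DMSO-treated cells.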
On the technique in general: Immunoblotting shows a protein as a band on a membrane.

Assay [2] has as its system HEK-293T. The assay can be described thus: Effect on sulfonate ester-Rh labeled soluble proteome in HEK293T cells at 100 uM incubated for 1 hr before proteome labeling measured after 1 hr relative to control. It is filed as cell-based. To be noted: Homo sapiens. The procedure, abridged: (§1)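 HEK 293T cells (DMEM, 10% FBS, 37 °C, 5% CO2) given compound in medium for 1 h at 37 °C, washed, scraped, sonicated in PBS pH 7.5. Soluble fraction diluted to 1 mg/mL protein in PBS, labeled with CA-rhodamine or SE-rhodamine (5 μM, 1 h, 25 °C), run on reducing SDS-PAGE (10%), and band intensities read by in-gel fluorescence against DMSO-treated samples.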

Assay [3] has as its system HEK-293T. As to the kind of experiment: Effect on chloroacetamide-Rh labeled soluble proteome in HEK293T cells at 100 uM incubated for 1 hr before protein labeling measured after 1 hr relative to control. It is filed as cell-based. The following applies: Homo sapiens. The procedure, abridged:
as §1

Assay [4] concerns the target Testis-expressed protein 30 (Homo sapiens) (UniProt Q5JUR7). As to the kind of experiment: Inhibition of C13orf27 binding to FP-biotin in [12C][14N]-lysine, arginine and [13C6][15N2]-lysine, arginine labeled HEK293T cells at 20 uM after 1 hr by isotopic activity-based protein profiling-MudPIT assay. It is filed as cell-based. The following applies: HEK-293T. The method, boiled down: (§2)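 SILAC HEK 293T: light cells (12C14N-Lys/Arg) treated with compound, heavy cells (13C6 15N2-Lys/Arg) with DMSO, 1 h at 37 °C. Proteomes were mixed 1:1 (0.5 mg each) and labeled with FP-biotin (5 μM, 1 h, 25 °C), then streptavidin-enriched, digested on bead with trypsin, and run by MudPIT. Light/heavy ratios were normalized to a DMSO/DMSO control. Only SHs with ≥2 quantifiable peptides were kept; mean ± SEM across peptides.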

Assay [5] deals with Prolyl endopeptidase-like (Homo sapiens) (UniProt Q4J6C6). As to the kind of experiment: Inhibition of PREPL binding to FP-biotin in [12C][14N]-lysine, arginine and [13C6][15N2]-lysine, arginine labeled HEK293T cells at 20 uM after 1 hr by isotopic activity-based protein profiling-MudPIT assay. It is filed as cell-based. The following applies: HEK-293T. The method, boiled down:
as §2

Assay [6] has as its target Lysosomal protective protein (Homo sapiens) (UniProt P10619). As to the kind of experiment: Inhibition of CTSA binding to FP-biotin in [12C][14N]-lysine, arginine and [13C6][15N2]-lysine, arginine labeled HEK293T cells at 20 uM after 1 hr by isotopic activity-based protein profiling-MudPIT assay. To be noted: HEK-293T. It is filed as cell-based. The procedure, abridged:
as §2

In assay [7] the target is S-formylglutathione hydrolase (Homo sapiens) (UniProt P10768). The assay can be described thus: Inhibition of ESD binding to FP-biotin in [12C][14N]-lysine, arginine and [13C6][15N2]-lysine, arginine labeled HEK293T cells at 20 uM after 1 hr by isotopic activity-based protein profiling-MudPIT assay. It is filed as cell-based. To be noted: HEK-293T. The procedure, abridged: as §2

The target of assay [8] is Platelet-activating factor acetylhydrolase IB subunit alpha1 (Homo sapiens) (UniProt Q15102). The assay can be described thus: Inhibition of PAFAH1B3 binding to FP-biotin in [12C][14N]-lysine, arginine and [13C6][15N2]-lysine, arginine labeled HEK293T cells at 20 uM after 1 hr by isotopic activity-based protein profiling-MudPIT assay. It is filed as cell-based. The following applies: HEK-293T. The procedure, abridged: as §2

Assay [9] has as its target Retinoid-inducible serine carboxypeptidase (Homo sapiens) (UniProt Q9HB40). As to the kind of experiment: Inhibition of SCPEP1 binding to FP-biotin in [12C][14N]-lysine, arginine and [13C6][15N2]-lysine, arginine labeled HEK293T cells at 20 uM after 1 hr by isotopic activity-based protein profiling-MudPIT assay. The class given is cell-based. The following applies: HEK-293T. The method, boiled down:
as §2

Assay [10] has as its target Lysosomal Pro-X carboxypeptidase (Homo sapiens) (UniProt P42785). The assay can be described thus: Inhibition of PRCP binding to FP-biotin in[12C][14N]-lysine, arginine and [13C6][15N2]-lysine, arginine labeled HEK293T cells at 20 uM after 1 hr by isotopic activity-based protein profiling-MudPIT assay. It is filed as cell-based. The following applies: HEK-293T. The method, boiled down:
as §2

The target of assay [11] is Prolyl endopeptidase (Homo sapiens) (UniProt P48147). As to the kind of experiment: Inhibition of PREP binding to FP-biotin in [12C][14N]-lysine, arginine and [13C6][15N2]-lysine, arginine labeled HEK293T cells at 20 uM after 1 hr by isotopic activity-based protein profiling-MudPIT assay. It is filed as cell-based. The following applies: HEK-293T. The procedure, abridged:
as §2

In assay [12] the target is Acyl-protein thioesterase 1 (Homo sapiens) (UniProt O75608). The assay can be described thus: Inhibition of LYPLA1 binding to FP-biotin in [12C][14N]-lysine, arginine and [13C6][15N2]-lysine, arginine labeled HEK293T cells at 20 uM after 1 hr by isotopic activity-based protein profiling-MudPIT assay. It is filed as cell-based. To be noted: HEK-293T. The procedure, abridged:
as §2

The target of assay [13] is Acyl-coenzyme A thioesterase 1 (Homo sapiens) (UniProt Q86TX2). As to the kind of experiment: Inhibition of ACOT1 binding to FP-biotin in [12C][14N]-lysine, arginine and [13C6][15N2]-lysine, arginine labeled HEK293T cells at 20 uM after 1 hr by isotopic activity-based protein profiling-MudPIT assay. The class given is cell-based. The following applies: HEK-293T. The method, boiled down:
as §2

In assay [14] the target is Lysosomal thioesterase PPT2 (Homo sapiens) (UniProt Q9UMR5). As to the kind of experiment: Inhibition of PPT2 binding to FP-biotin in [12C][14N]-lysine, arginine and [13C6][15N2]-lysine, arginine labeled HEK293T cells at 20 uM after 1 hr by isotopic activity-based protein profiling-MudPIT assay. The class given is cell-based. To be noted: HEK-293T. The method, boiled down:
as §2

For assay [15], the target named is T1, Protein phosphatase methylesterase 1 (Homo sapiens). To be noted: HEK-293T, 20 uM.
The target is the same in assay [16]. The following applies: HEK-293T, 20 uM. The source holds these as a separate data set.
Assay [17] has the same target. To be noted: HEK-293T, 50 uM.

Lysosomal protective protein (Homo sapiens), sequence (P10619 29-326 limits assumed): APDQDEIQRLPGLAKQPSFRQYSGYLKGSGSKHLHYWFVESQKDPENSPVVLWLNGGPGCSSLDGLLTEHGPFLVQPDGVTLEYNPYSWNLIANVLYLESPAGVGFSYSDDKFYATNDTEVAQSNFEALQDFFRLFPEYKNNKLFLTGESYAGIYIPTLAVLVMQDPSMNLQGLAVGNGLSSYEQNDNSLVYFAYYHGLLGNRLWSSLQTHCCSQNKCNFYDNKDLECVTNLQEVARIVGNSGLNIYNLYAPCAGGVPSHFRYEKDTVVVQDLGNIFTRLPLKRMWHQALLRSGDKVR
Lysosomal protective protein (Homo sapiens), sequence (P10619 327-480 limits assumed): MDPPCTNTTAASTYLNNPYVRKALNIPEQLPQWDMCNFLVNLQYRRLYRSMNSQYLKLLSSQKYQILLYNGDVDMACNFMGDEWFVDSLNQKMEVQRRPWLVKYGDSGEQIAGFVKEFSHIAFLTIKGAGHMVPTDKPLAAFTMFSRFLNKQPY
Acyl-coenzyme A thioesterase 1 (Homo sapiens), sequence (Q86TX2 whole entry): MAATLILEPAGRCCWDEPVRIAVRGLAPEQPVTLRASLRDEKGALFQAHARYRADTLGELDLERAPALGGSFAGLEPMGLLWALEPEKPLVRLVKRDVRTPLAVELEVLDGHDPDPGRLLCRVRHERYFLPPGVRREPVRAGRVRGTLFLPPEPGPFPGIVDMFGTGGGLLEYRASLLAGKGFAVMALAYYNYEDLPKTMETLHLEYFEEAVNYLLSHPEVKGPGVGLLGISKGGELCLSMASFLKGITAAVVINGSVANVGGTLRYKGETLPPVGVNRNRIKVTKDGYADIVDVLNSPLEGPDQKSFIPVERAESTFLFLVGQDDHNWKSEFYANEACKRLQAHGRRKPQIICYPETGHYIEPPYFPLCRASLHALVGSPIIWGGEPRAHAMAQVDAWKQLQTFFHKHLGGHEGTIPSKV
Lysosomal Pro-X carboxypeptidase (Homo sapiens), sequence (P42785 whole entry): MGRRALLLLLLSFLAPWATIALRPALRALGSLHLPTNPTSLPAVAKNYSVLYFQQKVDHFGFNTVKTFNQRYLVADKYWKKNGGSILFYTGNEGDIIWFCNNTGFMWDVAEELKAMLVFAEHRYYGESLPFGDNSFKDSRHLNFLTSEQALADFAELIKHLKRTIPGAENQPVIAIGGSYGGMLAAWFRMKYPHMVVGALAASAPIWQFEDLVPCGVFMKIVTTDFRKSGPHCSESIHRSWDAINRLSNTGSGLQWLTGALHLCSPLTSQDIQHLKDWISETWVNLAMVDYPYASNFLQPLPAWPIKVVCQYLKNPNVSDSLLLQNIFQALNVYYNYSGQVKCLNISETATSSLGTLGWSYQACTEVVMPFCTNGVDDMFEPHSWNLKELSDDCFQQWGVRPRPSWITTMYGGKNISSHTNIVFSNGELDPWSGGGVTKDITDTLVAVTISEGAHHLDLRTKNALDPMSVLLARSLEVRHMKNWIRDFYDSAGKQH
Lysosomal thioesterase PPT2 (Homo sapiens), sequence (Q9UMR5 whole entry): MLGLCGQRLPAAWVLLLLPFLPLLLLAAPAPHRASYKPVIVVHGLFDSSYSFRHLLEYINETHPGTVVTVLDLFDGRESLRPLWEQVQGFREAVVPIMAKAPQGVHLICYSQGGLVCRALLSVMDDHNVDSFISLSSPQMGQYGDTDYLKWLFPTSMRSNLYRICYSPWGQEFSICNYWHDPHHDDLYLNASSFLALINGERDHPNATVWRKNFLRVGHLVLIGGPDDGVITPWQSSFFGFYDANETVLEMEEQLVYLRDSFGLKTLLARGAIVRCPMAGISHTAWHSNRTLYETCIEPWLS
Platelet-activating factor acetylhydrolase IB subunit alpha1 (Homo sapiens), sequence (Q15102 whole entry): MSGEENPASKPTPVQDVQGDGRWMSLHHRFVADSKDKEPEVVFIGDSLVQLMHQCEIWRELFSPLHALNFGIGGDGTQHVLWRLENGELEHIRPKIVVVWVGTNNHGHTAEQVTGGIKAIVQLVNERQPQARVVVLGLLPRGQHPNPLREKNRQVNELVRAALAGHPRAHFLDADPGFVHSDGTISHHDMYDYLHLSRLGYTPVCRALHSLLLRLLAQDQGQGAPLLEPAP
Prolyl endopeptidase-like (Homo sapiens), sequence (Q4J6C6 whole entry): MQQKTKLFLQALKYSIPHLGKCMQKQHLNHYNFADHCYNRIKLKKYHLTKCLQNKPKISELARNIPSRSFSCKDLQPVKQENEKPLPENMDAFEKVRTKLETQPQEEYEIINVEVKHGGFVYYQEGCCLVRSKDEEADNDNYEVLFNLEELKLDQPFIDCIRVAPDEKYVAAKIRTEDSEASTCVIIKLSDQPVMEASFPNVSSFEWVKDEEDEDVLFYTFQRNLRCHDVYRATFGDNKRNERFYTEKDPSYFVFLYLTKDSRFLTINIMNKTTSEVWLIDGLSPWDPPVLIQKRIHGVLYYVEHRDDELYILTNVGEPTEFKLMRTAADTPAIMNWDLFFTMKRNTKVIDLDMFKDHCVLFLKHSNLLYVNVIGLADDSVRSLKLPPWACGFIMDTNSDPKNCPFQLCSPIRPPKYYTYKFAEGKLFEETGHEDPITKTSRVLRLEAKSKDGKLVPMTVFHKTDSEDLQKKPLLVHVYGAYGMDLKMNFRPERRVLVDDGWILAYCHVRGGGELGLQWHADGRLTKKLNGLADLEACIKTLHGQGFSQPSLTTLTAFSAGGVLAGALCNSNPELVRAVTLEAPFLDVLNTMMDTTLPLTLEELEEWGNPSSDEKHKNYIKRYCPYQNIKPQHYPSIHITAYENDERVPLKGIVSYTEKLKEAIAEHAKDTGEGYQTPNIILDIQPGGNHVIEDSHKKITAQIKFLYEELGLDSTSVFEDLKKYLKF
S-formylglutathione hydrolase (Homo sapiens), sequence (P10768 whole entry): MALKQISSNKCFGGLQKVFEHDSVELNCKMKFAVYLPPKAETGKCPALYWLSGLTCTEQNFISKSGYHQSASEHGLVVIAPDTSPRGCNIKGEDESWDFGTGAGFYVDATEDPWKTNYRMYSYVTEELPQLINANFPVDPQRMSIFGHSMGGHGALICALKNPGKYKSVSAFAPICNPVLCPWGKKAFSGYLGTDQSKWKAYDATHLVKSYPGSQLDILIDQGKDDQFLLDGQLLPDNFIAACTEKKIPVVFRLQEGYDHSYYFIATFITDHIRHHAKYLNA
Testis-expressed protein 30 (Homo sapiens), sequence (Q5JUR7 whole entry): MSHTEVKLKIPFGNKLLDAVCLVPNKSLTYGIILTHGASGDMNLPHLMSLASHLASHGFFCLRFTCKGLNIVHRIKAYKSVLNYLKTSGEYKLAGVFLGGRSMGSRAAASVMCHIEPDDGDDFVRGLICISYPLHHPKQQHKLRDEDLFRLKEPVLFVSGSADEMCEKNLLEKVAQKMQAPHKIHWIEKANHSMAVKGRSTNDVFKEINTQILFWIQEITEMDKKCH
Acyl-protein thioesterase 1 (Homo sapiens), sequence (O75608 whole entry): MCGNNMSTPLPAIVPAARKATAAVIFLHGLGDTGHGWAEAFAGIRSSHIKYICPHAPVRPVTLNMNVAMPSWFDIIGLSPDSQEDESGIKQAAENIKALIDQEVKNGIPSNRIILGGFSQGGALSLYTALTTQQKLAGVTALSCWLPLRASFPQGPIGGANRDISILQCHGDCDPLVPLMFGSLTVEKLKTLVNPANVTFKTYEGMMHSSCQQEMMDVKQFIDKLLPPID
Prolyl endopeptidase (Homo sapiens), sequence (P48147 whole entry): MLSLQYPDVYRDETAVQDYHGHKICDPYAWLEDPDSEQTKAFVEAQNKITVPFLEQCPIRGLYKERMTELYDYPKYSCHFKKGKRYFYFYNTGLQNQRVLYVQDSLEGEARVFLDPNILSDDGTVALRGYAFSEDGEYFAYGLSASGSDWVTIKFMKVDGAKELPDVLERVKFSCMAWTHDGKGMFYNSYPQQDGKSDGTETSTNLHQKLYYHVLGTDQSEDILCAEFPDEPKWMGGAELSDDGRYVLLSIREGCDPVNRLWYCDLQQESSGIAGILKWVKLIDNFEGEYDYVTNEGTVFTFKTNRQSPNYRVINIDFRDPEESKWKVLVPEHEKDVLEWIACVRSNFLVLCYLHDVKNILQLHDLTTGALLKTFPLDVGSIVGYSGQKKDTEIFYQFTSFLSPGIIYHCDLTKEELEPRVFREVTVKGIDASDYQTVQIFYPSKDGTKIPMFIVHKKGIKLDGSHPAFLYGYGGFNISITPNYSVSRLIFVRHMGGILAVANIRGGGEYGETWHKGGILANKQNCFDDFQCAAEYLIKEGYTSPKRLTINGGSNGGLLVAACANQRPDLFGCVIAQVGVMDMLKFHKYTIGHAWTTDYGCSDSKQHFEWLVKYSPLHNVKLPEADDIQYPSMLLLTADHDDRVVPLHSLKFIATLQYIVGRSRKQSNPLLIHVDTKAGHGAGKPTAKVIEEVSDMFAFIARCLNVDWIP
Retinoid-inducible serine carboxypeptidase (Homo sapiens), sequence (Q9HB40 whole entry): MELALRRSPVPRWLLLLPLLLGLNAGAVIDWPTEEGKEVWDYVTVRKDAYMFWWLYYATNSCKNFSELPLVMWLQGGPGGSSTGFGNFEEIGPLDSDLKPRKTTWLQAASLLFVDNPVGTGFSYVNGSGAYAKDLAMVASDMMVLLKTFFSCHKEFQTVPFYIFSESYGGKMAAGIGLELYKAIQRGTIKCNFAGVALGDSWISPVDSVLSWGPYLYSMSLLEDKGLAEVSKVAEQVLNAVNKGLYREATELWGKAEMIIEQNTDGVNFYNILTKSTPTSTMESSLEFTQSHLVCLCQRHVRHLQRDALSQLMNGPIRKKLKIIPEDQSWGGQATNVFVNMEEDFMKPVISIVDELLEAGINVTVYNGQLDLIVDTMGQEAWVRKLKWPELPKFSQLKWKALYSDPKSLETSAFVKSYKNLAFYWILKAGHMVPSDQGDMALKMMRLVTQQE

In the case of `N#C/C(=C\c1cccn1S(=O)(=O)c1cccc([N+](=O)[O-])c1)S(=O)(=O)c1ccc(F)cc1`, the inhibition result in assay [1], in assay [15], in [16] and in [17] was “Active” each time. The outcome in [2] and in assay [3] was inactive. In addition, the inhibition result in assay [4], in assay [5], in assay [6], in assay [7], in assay [8] and in assay [9] was “inactive” in each case. Besides, the inhibition result in assay [10], in assay [11], in [12], in [13] and in assay [14] was “inactive” in each case.

The values above are taken from ChEMBL document CHEMBL2203175, “Discovery and optimization of sulfonyl acrylonitriles as selective, covalent inhibitors of protein phosphatase methylesterase-1” (J Med Chem, 2011).
